The pIC50 is the IC50 on a negative log10 scale, so that one unit is a factor of ten.

The text below walks through data of ChEMBL document CHEMBL4229344 (Eur J Med Chem, 2018).

Each structure is given as a SMILES string. pIC50: −log10 of the molar value.

Assay [1] has as its target T1, Platelet-derived growth factor receptor alpha (Homo sapiens, UniProt P16234). In words: Inhibition of PDGFRalpha (unknown origin) using poly(4:1 Glu,Tyr) peptide as substrate preincubated for 1 hr followed by addition of ATP and measured after 30 mins by ADP-Glo bioluminescence assay.
Assay [2] concerns the target T1, Platelet-derived growth factor receptor alpha. In words: Inhibition of PDGFRalpha in human EOL-1 cells assessed as decrease in ERK phosphorylation at T202/Y204 residues after 2 hrs in presence of PDGF-AA by Western blot analysis. It counts as cell-based.
Assay [3] concerns the target Serine/threonine-protein kinase WNK4 (Homo sapiens) (UniProt Q96J92). Briefly: Binding affinity to wild-type human partial length WNK4 (A31 to D461 residues) expressed in mammalian expression system assessed as residual binding level at 1 uM by Kinomescan method relative to control.
The target of assay [4] is Casein kinase I isoform alpha-like (Homo sapiens) (UniProt Q8N752). In words: Binding affinity to wild-type human full length CSNK1A1L (M1 to N337 residues) expressed in bacterial expression system assessed as residual binding level at 1 uM by Kinomescan method relative to control. Summed up: (§1)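 Single-concentration (1 μM) competition-binding screen run by KINOMEscan against a panel of 468 purified kinases and mutants. The read-out is the relative binding activity of the test compound to each kinase.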

Assay [5] addresses SRSF protein kinase 3 (Homo sapiens) (UniProt Q9UPE1). Briefly: Binding affinity to wild-type human partial length SRPK3 (P41 to P567 residues) expressed in bacterial expression system assessed as residual binding level at 1 uM by Kinomescan method relative to control.
In assay [6] the target is Ephrin type-A receptor 7 (Homo sapiens) (UniProt Q15375). Briefly: Binding affinity to wild-type human partial length EPHA7 (Y608 to S912 residues) expressed in bacterial expression system assessed as residual binding level at 1 uM by Kinomescan method relative to control.
The test system of assay [7] is Hepatocyte growth factor receptor (Homo sapiens), P08581 [Y1235D]. In words: Binding affinity to human partial length MET Y1235D mutant (D1010 to S1367 residues) expressed in bacterial expression system assessed as residual binding level at 1 uM by Kinomescan method relative to control. A digest of the protocol:
(§2)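 Kinome-wide single-concentration binding screen (KINOMEscan) at 1 μM against a panel of 468 purified kinases and mutants. Read-out is relative binding of each kinase compared with control. Selectivity across the panel was summarised as an S(10) score.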

For assay [8], the target named is Serine/threonine-protein kinase RIO1 (Homo sapiens) (UniProt Q9BRS2). In words: Binding affinity to wild-type human full length RIOK1 (M1 to K568 residues) expressed in bacterial expression system assessed as residual binding level at 1 uM by Kinomescan method relative to control. A digest of the protocol:
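Single-concentration KINOMEscan (DiscoverX) binding screen at 1 μM against a panel of 468 purified kinases and mutants. The read-out is binding relative to control.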

In assay [9] the target is Tyrosine-protein kinase ABL1 (Homo sapiens, UniProt P00519). Briefly: Binding affinity to wild-type human phosphorylated ABL1 (S229 to K512 residues) expressed in mammalian expression system assessed as residual binding level at 1 uM by Kinomescan method relative to control.
Assay [10] has as its target Atypical kinase COQ8B, mitochondrial (Homo sapiens) (UniProt Q96D53). In words: Binding affinity to wild-type human full length ADCK4 (M1 to S544 residues) expressed in bacterial expression system assessed as residual binding level at 1 uM by Kinomescan method relative to control. A digest of the protocol:
(§3)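 KINOMEscan competition binding against 468 purified kinases/mutants, test compound at 1 µM; residual binding relative to control.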

Assay [11] deals with Proto-oncogene tyrosine-protein kinase receptor Ret (Homo sapiens), P07949 [V804M]. In words: Binding affinity to human partial length RET V804M mutant (E713 to D1014 residues) expressed in bacterial expression system assessed as residual binding level at 1 uM by Kinomescan method relative to control. A digest of the protocol: as §2
Assay [12] addresses Tyrosine-protein kinase CSK (Homo sapiens) (UniProt P41240). Briefly: Binding affinity to wild-type human full length CSK (M1 to L450 residues) expressed in bacterial expression system assessed as residual binding level at 1 uM by Kinomescan method relative to control. Summed up: as §3
Assay [13] addresses Cyclin-dependent kinase 19 (Homo sapiens) (UniProt Q9BWU1). In words: Binding affinity to wild-type human partial length CDK11 (M1 to N360 residues) expressed in bacterial expression system assessed as residual binding level at 1 uM by Kinomescan method relative to control. Summed up: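 Kinome-wide competition binding screen against a panel of 468 purified kinases/mutants, with the test compound at a single concentration of 1 μM. Read-out is the relative binding activity of each kinase in the presence of compound.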

In assay [14] the target is Vascular endothelial growth factor receptor 3 (Homo sapiens) (UniProt P35916). In words: Binding affinity to wild-type human partial length FLT4 (E821 to E1196 residues) expressed in bacterial expression system assessed as residual binding level at 1 uM by Kinomescan method relative to control.
Assay [15] deals with Phosphatidylinositol 4,5-bisphosphate 3-kinase catalytic subunit alpha isoform (Homo sapiens), P42336 [H1047Y]. In words: Binding affinity to human partial length PIK3CA H1047Y mutant (R108 to N1068 residues) expressed in mammalian expression system assessed as residual binding level at 1 uM by Kinomescan method relative to control. A digest of the protocol:
as §2

In assay [16] the target is Mast/stem cell growth factor receptor Kit (Homo sapiens, UniProt P10721). Briefly: Binding affinity to wild-type human partial length autoinhibited KIT (Y545 to D952 residues) expressed in mammalian expression system assessed as residual binding level at 1 uM by Kinomescan method relative to control.
For assay [17], the system named is Tyrosine-protein kinase ABL1 (Homo sapiens), P00519 [F317I]. In words: Binding affinity to human phosphorylated ABL1 F317I mutant (S229 to K512 residues) expressed in mammalian expression system assessed as residual binding level at 1 uM by Kinomescan method relative to control. Summed up: as §1
Assay [18] concerns Epidermal growth factor receptor (Homo sapiens), P00533 [UNDEFINED MUTATION]. Briefly: Binding affinity to human partial length EGFR L747-E749del/A750P mutant expressed in bacterial expression system assessed as residual binding level at 1 uM by Kinomescan method relative to control. Summed up: as §2
The test system of assay [19] is Tyrosine-protein kinase ABL1 (Homo sapiens), P00519 [M351T]. Briefly: Binding affinity to human phosphorylated ABL1 M351T mutant (S229 to K512 residues) expressed in mammalian expression system assessed as residual binding level at 1 uM by Kinomescan method relative to control. A digest of the protocol:
as §1

The target in assay [20] is Microtubule-associated serine/threonine-protein kinase 1 (Homo sapiens) (UniProt Q9Y2H9). In words: Binding affinity to wild-type human partial length MAST1 (S346 to V730 residues) expressed in mammalian expression system assessed as residual binding level at 1 uM by Kinomescan method relative to control.
Assay [21] concerns the target TGF-beta receptor type-2 (Homo sapiens) (UniProt P37173). In words: Binding affinity to wild-type human partial length TGFBR2 (I218 to K567 residues) expressed in bacterial expression system assessed as residual binding level at 1 uM by Kinomescan method relative to control.

T1 sequence (P16234 whole entry): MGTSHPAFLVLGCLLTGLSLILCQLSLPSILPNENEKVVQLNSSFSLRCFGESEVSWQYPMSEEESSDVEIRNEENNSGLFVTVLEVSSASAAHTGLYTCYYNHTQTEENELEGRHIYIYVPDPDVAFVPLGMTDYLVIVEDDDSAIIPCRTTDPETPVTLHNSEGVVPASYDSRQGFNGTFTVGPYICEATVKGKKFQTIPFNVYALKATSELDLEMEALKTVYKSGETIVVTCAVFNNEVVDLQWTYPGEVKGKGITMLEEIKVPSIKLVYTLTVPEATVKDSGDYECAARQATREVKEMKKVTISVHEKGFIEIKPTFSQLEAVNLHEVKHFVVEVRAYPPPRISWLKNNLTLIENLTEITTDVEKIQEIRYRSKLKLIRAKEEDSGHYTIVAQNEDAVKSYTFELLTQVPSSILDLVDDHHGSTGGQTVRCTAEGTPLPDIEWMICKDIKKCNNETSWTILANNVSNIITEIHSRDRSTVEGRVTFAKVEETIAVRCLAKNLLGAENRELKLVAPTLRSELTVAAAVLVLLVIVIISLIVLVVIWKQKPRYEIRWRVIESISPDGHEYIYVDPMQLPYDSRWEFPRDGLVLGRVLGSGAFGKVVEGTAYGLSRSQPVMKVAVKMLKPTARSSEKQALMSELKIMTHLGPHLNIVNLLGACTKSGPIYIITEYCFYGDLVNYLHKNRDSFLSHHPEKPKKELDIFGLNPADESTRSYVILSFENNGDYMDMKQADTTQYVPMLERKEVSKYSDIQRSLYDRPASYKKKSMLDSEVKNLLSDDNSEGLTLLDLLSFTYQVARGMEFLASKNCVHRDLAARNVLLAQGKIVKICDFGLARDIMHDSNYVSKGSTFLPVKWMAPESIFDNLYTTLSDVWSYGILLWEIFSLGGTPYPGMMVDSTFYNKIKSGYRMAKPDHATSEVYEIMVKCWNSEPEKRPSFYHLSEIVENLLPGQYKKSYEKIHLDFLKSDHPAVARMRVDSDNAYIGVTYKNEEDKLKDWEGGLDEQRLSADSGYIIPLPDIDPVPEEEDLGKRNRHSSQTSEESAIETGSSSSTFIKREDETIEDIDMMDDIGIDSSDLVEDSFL
Chain of Serine/threonine-protein kinase WNK4 (Homo sapiens) (Q96J92 whole entry, the tested form may be a part, canonical isoform): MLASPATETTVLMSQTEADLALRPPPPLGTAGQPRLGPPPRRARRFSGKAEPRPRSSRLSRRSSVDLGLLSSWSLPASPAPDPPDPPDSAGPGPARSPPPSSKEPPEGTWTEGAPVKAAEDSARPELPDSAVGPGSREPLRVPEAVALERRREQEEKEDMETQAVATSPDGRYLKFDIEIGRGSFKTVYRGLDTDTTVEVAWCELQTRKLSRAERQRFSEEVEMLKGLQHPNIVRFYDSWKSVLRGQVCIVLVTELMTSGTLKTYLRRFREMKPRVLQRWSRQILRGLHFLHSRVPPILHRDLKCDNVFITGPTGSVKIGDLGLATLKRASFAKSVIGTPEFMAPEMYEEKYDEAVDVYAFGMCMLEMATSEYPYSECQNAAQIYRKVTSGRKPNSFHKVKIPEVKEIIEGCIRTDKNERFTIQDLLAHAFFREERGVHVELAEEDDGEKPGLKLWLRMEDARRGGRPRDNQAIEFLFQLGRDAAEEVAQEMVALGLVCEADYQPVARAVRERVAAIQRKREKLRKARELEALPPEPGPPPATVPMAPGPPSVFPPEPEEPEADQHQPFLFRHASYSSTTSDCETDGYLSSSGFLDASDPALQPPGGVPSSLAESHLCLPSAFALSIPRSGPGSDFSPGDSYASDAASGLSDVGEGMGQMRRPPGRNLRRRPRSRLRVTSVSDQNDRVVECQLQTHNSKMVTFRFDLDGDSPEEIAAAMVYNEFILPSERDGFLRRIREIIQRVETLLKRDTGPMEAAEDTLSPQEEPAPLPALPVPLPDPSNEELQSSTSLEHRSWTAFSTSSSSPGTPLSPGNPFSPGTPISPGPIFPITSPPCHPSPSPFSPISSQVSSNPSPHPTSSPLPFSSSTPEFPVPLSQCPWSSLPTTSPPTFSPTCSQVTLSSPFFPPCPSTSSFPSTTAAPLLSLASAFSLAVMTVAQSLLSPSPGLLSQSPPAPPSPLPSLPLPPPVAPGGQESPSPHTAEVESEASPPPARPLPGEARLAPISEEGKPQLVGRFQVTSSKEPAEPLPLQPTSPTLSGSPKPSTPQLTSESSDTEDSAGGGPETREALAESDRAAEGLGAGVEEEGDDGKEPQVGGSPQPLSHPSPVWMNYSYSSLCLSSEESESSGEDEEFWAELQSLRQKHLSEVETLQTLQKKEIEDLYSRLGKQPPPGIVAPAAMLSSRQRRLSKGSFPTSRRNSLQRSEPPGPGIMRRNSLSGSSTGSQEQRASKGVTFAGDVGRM
Chain of Proto-oncogene tyrosine-protein kinase receptor Ret (Homo sapiens), P07949 [V804M] (P07949 whole entry V804M, the tested form may be a part): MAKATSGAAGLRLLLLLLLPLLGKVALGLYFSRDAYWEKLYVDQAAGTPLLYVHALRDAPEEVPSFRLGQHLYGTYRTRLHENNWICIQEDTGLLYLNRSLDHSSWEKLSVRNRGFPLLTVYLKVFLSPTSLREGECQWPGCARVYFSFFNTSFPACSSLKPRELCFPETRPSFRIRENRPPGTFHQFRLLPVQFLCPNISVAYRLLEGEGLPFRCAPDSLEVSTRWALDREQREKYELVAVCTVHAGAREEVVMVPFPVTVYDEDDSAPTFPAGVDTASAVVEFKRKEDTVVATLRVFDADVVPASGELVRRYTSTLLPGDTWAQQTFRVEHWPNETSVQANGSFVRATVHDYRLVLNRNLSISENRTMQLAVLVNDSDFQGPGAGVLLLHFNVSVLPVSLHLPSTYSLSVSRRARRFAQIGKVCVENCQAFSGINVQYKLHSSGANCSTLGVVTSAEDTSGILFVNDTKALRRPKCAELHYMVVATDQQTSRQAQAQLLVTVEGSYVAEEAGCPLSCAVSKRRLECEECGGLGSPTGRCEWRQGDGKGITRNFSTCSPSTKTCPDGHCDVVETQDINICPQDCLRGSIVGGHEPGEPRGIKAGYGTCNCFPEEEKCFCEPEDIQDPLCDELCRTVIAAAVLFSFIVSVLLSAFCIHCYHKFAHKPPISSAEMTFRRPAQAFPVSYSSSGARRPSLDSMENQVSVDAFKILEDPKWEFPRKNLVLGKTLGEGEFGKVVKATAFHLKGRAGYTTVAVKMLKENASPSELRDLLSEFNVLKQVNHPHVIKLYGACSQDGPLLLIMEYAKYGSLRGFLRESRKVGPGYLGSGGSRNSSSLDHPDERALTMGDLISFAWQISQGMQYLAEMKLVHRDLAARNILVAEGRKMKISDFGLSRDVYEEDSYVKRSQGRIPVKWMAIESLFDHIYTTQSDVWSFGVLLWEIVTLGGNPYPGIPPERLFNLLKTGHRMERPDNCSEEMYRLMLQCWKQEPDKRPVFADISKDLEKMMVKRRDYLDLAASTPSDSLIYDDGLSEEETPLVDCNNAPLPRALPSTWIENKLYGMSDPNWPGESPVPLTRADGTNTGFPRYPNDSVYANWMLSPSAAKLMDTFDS
Chain of Mast/stem cell growth factor receptor Kit (P10721 whole entry, the tested form may be a part): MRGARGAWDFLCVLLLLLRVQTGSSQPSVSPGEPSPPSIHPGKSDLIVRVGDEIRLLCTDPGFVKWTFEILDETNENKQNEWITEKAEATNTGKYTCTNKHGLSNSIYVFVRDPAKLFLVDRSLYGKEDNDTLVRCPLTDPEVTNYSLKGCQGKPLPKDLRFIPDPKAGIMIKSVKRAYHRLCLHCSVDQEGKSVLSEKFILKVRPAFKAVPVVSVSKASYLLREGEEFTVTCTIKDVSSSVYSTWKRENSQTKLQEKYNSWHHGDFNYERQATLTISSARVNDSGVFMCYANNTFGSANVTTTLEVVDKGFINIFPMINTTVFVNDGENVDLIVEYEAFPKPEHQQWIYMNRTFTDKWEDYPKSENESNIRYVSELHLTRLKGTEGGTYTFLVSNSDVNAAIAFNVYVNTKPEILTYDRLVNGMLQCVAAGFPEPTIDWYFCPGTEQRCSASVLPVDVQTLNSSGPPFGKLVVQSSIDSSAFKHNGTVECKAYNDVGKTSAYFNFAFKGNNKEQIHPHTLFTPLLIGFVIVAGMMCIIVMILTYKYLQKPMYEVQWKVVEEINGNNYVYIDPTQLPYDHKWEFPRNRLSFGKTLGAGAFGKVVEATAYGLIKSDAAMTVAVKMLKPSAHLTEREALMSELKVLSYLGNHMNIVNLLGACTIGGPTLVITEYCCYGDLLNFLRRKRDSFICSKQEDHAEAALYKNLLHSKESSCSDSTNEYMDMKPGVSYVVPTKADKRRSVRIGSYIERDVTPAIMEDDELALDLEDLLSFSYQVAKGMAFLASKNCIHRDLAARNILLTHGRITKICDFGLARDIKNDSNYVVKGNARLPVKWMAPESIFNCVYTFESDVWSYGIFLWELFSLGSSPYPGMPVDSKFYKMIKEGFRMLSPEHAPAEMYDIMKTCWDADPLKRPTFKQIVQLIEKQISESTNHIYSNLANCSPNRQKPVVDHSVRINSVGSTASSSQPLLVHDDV
Chain of Serine/threonine-protein kinase RIO1 (Homo sapiens) (Q9BRS2 whole entry, the tested form may be a part): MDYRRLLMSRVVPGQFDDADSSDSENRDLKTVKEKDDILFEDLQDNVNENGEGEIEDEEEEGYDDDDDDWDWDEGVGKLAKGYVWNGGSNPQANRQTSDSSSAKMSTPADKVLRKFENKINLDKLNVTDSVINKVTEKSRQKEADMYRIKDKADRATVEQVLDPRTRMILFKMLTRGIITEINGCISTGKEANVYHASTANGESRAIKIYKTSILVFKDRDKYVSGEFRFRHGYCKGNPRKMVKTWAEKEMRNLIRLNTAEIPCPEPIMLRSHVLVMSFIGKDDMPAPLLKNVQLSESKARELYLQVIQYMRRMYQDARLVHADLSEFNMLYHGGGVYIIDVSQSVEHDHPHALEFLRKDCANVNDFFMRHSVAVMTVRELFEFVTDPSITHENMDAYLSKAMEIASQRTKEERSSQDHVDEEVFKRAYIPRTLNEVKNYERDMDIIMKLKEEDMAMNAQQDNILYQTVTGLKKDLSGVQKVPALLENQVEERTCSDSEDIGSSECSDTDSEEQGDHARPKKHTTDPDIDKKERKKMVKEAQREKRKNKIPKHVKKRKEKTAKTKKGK

As for `Cc1ccc(NC(=O)c2ccc(CN(CCN(C)C)C(=O)c3cccnc3)cc2)cc1Nc1nccc(-c2cccnc2)n1`, the negative-log IC50 (pIC50) in assay [1] is 6.88. Moreover, the inhibition entry in [2] is “Dose-dependent effect”. The Activity was found to be 100% in assay [3]; 93% in [4]; 85% in assay [5]; 100% in [6]; 93% in assay [7]; 100% in [8]. Besides, the Activity in assay [9] is 73%; in [10], 94%; in assay [11], 96%; in assay [12], 92%; in assay [13], 82%; in assay [14], 100%. Moreover, the Activity in assay [15] amounted to 76%; in [16], 100%; in assay [17], 74%; in assay [18], 77%; in [19], 77%; in [20], 100%. In assay [21], the Activity stood at 100%.
